Compound activity (PubChem)
Compounds with a hit are over-represented: about 4.6% of the library has one in this group of screens.
GPR7 antagonist: GPR7 receptor antagonists, primary screen, cell-based, fluorescence, single concentration. Neuropeptides B/W receptor type 1 (Homo sapiens), P48145. GPR7-expressing cells, fluorescence antagonist assay. inhibition, % at 4.4 µM. 290,000 tested, 1.1% active; in the data active = inhibition above about 16%, passing the limit was not always enough;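 note: cells stimulated with the agonist NPW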
Target sequence (P48145 whole entry, looked up): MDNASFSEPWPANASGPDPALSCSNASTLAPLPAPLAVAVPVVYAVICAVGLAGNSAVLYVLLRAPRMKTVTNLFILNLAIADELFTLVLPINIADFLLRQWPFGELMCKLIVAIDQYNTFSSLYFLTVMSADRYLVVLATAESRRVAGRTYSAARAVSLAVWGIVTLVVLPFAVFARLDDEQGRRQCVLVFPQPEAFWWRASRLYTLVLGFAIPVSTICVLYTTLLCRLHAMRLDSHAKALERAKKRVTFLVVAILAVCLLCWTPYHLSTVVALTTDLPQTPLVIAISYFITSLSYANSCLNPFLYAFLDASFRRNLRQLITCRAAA
OX1R antag-1: antagonists of human orexin 1 receptor (OX1R) | Orexin/Hypocretin receptor type 1 (Homo sapiens), O43613 | OX1R-expressing cells, FRET antagonist read-out | inhibition, % at 6.6 µM | 330,000 tested, 1.8% active | AID 485270, 2010; in the data active = inhibition mostly above about 38%, no sharp cut-off; inactive = mostly below about 40%
TAAR1 agonist: human TAAR1 agonists, primary screen, Fluo-8 calcium fluorescence, CHO RD-HGA16 cells; activation, % at 3 µM; AID 624467, 2012; vehicle wells 0%, saturating PEA agonist 100%; 360,000 tested, 0.99% active;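 active = activation above the mean activation of all test compounds in the run plus 3 SD, cut at about 38% in these data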
Target sequence (Q96RJ0 whole entry, looked up): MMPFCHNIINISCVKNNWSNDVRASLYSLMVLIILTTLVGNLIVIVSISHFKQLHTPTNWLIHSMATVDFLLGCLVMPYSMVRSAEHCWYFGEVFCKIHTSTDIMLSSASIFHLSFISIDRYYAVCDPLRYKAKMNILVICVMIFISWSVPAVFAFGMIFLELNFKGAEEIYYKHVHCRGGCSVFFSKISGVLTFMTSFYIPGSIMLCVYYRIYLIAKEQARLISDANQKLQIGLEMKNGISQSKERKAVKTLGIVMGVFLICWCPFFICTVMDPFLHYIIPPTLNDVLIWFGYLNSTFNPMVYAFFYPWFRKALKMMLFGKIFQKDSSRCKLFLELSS
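Repeats: no replicates (n 1) | Material: CHO-derived RD-HGA16 cells with stable Gα16 and human TAAR1 | Technique: Kinetic Fluo-8 calcium fluorescence | Schedule: 17-24 h seeding, 75 min 37 °C dye, 30 min RT | Evaluation: % activation from peak over basal fluorescence ratio, DMSO-to-PEA scaled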
CHO parental Ca: ATP-evoked calcium signal inhibitors, parental CHO, primary screen, counter-screen for OX1R antagonist project, cell-based, fluorescence, Fluo-8 calcium dye; parental CHO-K1, ATP-induced calcium, Fluo-8 fluorescence; inhibition, % at 5.6 µM; 330,000 tested, 0.63% active;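 active = inhibition above that plate's mean sample inhibition plus 3 SD, cut at about 26% in these data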
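Material: parental CHO cells / Compound: single nominal dose of 5.6 µM per compound / Signal: Fluo-8 fluorescence / Replicates: singlicate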
TAAR1 antagonist: human TAAR1 antagonists, primary screen, Fluo-8 calcium fluorescence, CHO RD-HGA16 cells. Trace amine-associated receptor 1 (Homo sapiens), Q96RJ0. antagonist. AID 624466, 2012. inhibition, % at 3 µM. 360,000 tested, 1.5% active;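 active = inhibition above a per-plate cutoff, the mean inhibition of test compounds on that plate plus 3 SD, cut at about 49% in these data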
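Assay system: RD-HGA16 CHO cells with stable hTAAR1 and Gα16 / Reagent: EC80 β-phenethylamine stimulus / Doses: 3 µM, single point / Timing: dye loading 75 min at 37 °C, then 30 min room temperature / Measured by: Fluo-8 intracellular calcium dye fluorescence, real-time kinetic reads / Controls: vehicle wells and EC80 agonist wells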
OX1R antag-2: OX1R (HCRTR1) antagonists, primary screen, fluorescence, CHO/OX1R cells, Fluo-8 calcium, orexin A; Orexin/Hypocretin receptor type 1 (Homo sapiens), O43613; Fluo-8 calcium fluorescence; inhibition, % at 5 µM; 330,000 tested, 0.43% active; AID 434989, 2010;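 active = inhibition above its plate's threshold, mean inhibition of all tested compounds on the plate plus 3 SD, cut at about 37% in these data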
GPR7 antag conf: GPR7 receptor antagonists, confirmation, cell-based, fluorescence, single concentration. 2,400 tested, 52% active. shares compounds with GPR7 antagonist. AID 1952, 2009. GPR7-expressing cells, calcium fluorescence antagonist mode. inhibition, % at 4.4 µM; in the data active = inhibition above about 24%;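 note: stimulated with the GPR7 agonist NPW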
MCHR1 antagonist: MCHR1 antagonists in cells, counter-screen for GPR7 antagonist project, cell-based, fluorescence, human; inhibition, % at 4.4 µM; MCHR1-expressing cells, fluorescence antagonist assay; shares compounds with GPR7 antagonist; 2,400 tested, 62% active; in the data active = inhibition above about 22%
Each line names hits and unclear results; the compound was inactive in the other large screens (follow-up assays come after a bar, where shown).

CCN1CCN(c2oc(COc3ccc(Cl)cc3)nc2C#N)CC1	none
Cc1ccc(S(=O)(=O)N2CCC[C@H]2C(=O)OCc2nc3ccccc3s2)cc1	none (no result: GPR7 antagonist, OX1R antag-1, CHO parental Ca, OX1R antag-2)
Cc1ccc2c(c1)[C@@H]1CN(C)CC[C@@H]1N2S(=O)(=O)c1ccc([N+](=O)[O-])cc1	GPR7 antagonist 29, OX1R antag-1 44 | GPR7 antag conf inactive | MCHR1 antagonist inactive
CCC(C)NC(=O)c1cc(-c2cccs2)nc2ccccc12 (stereo not drawn)	none
Cc1ccc([N+](=O)[O-])cc1NC(=O)Nc1cccc(F)c1	GPR7 antagonist 40 (no result: OX1R antag-1, CHO parental Ca, OX1R antag-2) | GPR7 antag conf 63 | MCHR1 antagonist 65
COc1cc(/C=C(\C#N)c2nc3ccccc3s2)cc([N+](=O)[O-])c1O	none (no result: OX1R antag-1, CHO parental Ca, OX1R antag-2)
Cc1ccc(OCC(=O)Nc2ccc3c(c2)C(=O)NC3=O)cc1	GPR7 antagonist 28 | GPR7 antag conf 40 | MCHR1 antagonist 35
CCOC(=O)c1c(C)[nH]c(C(=O)OCC(=O)Nc2ccc(Cl)cn2)c1C	none (no result: GPR7 antagonist)
C/C(=N\NC(=O)CNC(=O)c1ccco1)c1ccc(Br)cc1	GPR7 antagonist 24 | GPR7 antag conf inactive | MCHR1 antagonist inactive
CCOc1ccccc1CN1CCN(CC2=Cc3cc(OC)ccc3OC2)CC1CCO (stereo not drawn)	GPR7 antagonist 31 | GPR7 antag conf inactive | MCHR1 antagonist inactive
COc1ccc(-n2c(C)cc(C(=O)COc3ccc(-n4cnnn4)cc3)c2C)cc1	GPR7 antagonist 28 | GPR7 antag conf inactive | MCHR1 antagonist 24
CC(=O)OCCn1c([N+](=O)[O-])cnc1C=[N+]([O-])C1CCCCC1	none (no result: GPR7 antagonist, OX1R antag-1, CHO parental Ca, OX1R antag-2)
Cc1csc(NC(=O)C2=NN(c3ccccc3)C(=O)CC2)n1	none
CCCCNC(=S)Nc1ccc2[nH]c(=O)[nH]c2c1	none
CCC(=O)N1CCN(c2ccccc2NC(=O)COc2cc(C)ccc2C(C)C)CC1	GPR7 antagonist 34 | GPR7 antag conf 27 | MCHR1 antagonist 51
CCCn1c(=N)c(C(=O)NCc2ccc3c(c2)OCO3)cc2c(=O)n3cccc(C)c3nc21	none
CC1CCCC(NC(=O)CNC(=S)N(Cc2ccccc2)Cc2cccs2)C1C (stereo not drawn)	GPR7 antagonist 21.6 | GPR7 antag conf 32.0 | MCHR1 antagonist 24.1
c1ccc(Cc2nnc(-c3ccccc3)o2)cc1	GPR7 antagonist 69 | GPR7 antag conf 71 | MCHR1 antagonist 60
CC(=O)c1ccc(N2CCN(C(=O)Cc3ccccc3)CC2)c(F)c1	GPR7 antagonist 45 | GPR7 antag conf inactive | MCHR1 antagonist inactive
N#Cc1nc(COc2ccc(Cl)cc2)oc1N1CCN(Cc2ccccc2)CC1	GPR7 antagonist 48 | GPR7 antag conf 50 | MCHR1 antagonist 47
COc1ccccc1NC(=O)c1oc2ccccc2c1C	none (no result: GPR7 antagonist, OX1R antag-1, CHO parental Ca, OX1R antag-2)
COc1cccc(NC(=O)C2CCCN(S(C)(=O)=O)C2)c1 (stereo not drawn)	none
Cc1ccc2c(CC(=O)OC(C)C(=O)NCc3ccc4c(c3)OCO4)coc2c1 (stereo not drawn)	none
O=C(c1ccc(C(F)(F)F)cc1)N1CCN(c2ccc(N3CCOCC3)nn2)CC1	none (no result: GPR7 antagonist)
Cc1ccc(NC(=S)NCc2ccc(Cl)cc2)c(C)c1	GPR7 antagonist 31 | GPR7 antag conf 24 | MCHR1 antagonist inactive
CC1CC(C)CN(CCCNC(=O)c2ccc3c(c2)N(Cc2ccccc2)C(=O)c2ccccc2S3=O)C1 (stereo not drawn)	GPR7 antagonist 35 | GPR7 antag conf inactive | MCHR1 antagonist inactive
Cc1nc2c(C)cccn2c1/C(O)=C1\C(=O)C(=O)N(CCN2CCOCC2)C1c1cccs1 (stereo not drawn)	none
CC1CCCC(NC(=O)C2c3ccccc3C(=O)N2Cc2cccs2)C1C (stereo not drawn)	GPR7 antagonist 39.7 | GPR7 antag conf 27.8 | MCHR1 antagonist 24.1
CCN(CC#CCC(O)(c1ccccc1)C1CCCC1)C(C)C (stereo not drawn)	GPR7 antagonist 29 | GPR7 antag conf inactive | MCHR1 antagonist inactive
COc1ccccc1N/C(=N/S(=O)(=O)c1ccc(C)cc1)c1ccc(Cl)cc1	none
O=C(O)CCCN=Cc1c(O)c2ccccc2oc1=O	none
Cn1nnnc1Sc1ncnc2scc(-c3cc4ccccc4o3)c12	none (no result: GPR7 antagonist)
O=C(COC(=O)[C@H](Cc1ccccc1)NC(=O)c1cccs1)Nc1ccccc1C(F)(F)F	GPR7 antagonist 23 | GPR7 antag conf 39 | MCHR1 antagonist 32
Cc1ccc(C2=NN(C(=O)CCl)C(c3ccco3)C2)o1 (stereo not drawn)	none (no result: OX1R antag-1, CHO parental Ca, OX1R antag-2)
COc1ccccc1NC(=O)COC(=O)/C=C/c1ccc2c(c1)OCO2	GPR7 antagonist 33 | GPR7 antag conf inactive | MCHR1 antagonist inactive
O=C(Nc1ccc(Cl)c(Cl)c1)c1ccc2c(c1)OCO2	GPR7 antagonist 27 | GPR7 antag conf inactive | MCHR1 antagonist 32
Clc1ccc(-c2noc(CSc3nnc(Cc4cccs4)n3-c3ccccc3)n2)cc1	GPR7 antagonist 28 | GPR7 antag conf inactive | MCHR1 antagonist 42
CC1CC(C)CN(C(=O)c2ccc(S(=O)(=O)N3CC(C)CC(C)C3)cc2)C1 (stereo not drawn)	GPR7 antagonist 25 | GPR7 antag conf 24 | MCHR1 antagonist 23
C(=N\NC1=Nc2cccc3cccc1c23)/c1ccccc1	none
CCC1CCCCN1S(=O)(=O)c1ccc(S(=O)(=O)N(Cc2ccccn2)CC2CCCO2)cc1 (stereo not drawn)	none
Cc1ccccc1OCCNc1cc(N2CCNCC2)ccc1[N+](=O)[O-]	GPR7 antagonist 30 (no result: TAAR1 agonist, TAAR1 antagonist) | GPR7 antag conf 47 | MCHR1 antagonist 66
O=C(Nc1nc(-c2ccccc2)cs1)C1CCCO1 (stereo not drawn)	none
CCOC(=O)c1ccc(CNC(=O)c2cc(COc3ccccc3SC)on2)o1	GPR7 antagonist 43.7 | GPR7 antag conf inactive | MCHR1 antagonist 45.5
O=[N+]([O-])c1ccccc1S(=O)(=O)NCCSc1ccccc1	none
COC(=O)c1cc(S(=O)(=O)N2CCN(c3ccc([N+](=O)[O-])cc3)CC2)c[nH]1	GPR7 antagonist 32 | GPR7 antag conf inactive | MCHR1 antagonist inactive
NC(=O)COc1ccc(-n2cnnn2)cc1	none
